Experimental findings from ChEMBL document CHEMBL1782031, “Urea/thiourea derivatives of quinazolinone-lysine conjugates: synthesis and structure-activity relationships of a new series of antimicrobials” (2011) are described below.

What all share (type): functional
What all share (conditions): read-out: DIZ

The test system of experiment [1] is Escherichia coli. As to the kind of experiment: Antibacterial activity against Escherichia coli at 10 ug/disc after 24 hrs by disc diffusion method. The procedure, abridged:
(§1)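 Disc diffusion assay. Discs were held at 4 °C for 2 h so the compounds could diffuse, then incubated at 28 °C. Inhibition zone diameters were measured in mm after 24 h. Each compound was tested in triplicate.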
(In general: Agar diffusion results depend on both activity and mobility in agar.)

For experiment [2], the system named is Pseudomonas fluorescens. As to the kind of experiment: Antibacterial activity against Pseudomonas fluorescens at 10 ug/disc after 24 hrs by disc diffusion method. Summed up:
as §1

For experiment [3], the system named is Bacillus subtilis. As to the kind of experiment: Antibacterial activity against Bacillus subtilis at 10 ug/disc after 24 hrs by disc diffusion method. Summed up: as §1
Experiment [4] has as its system Xanthomonas oryzae. The experiment in a line: Antibacterial activity against Xanthomonas oryzae at 10 ug/disc after 24 hrs by disc diffusion method.
The nature of experiment [5]: Antibacterial activity against Xanthomonas campestris pvs. at 10 ug/disc after 24 hrs by disc diffusion method. The procedure, abridged:
as §1

With `Cc1ccccc1NC(=S)NCCCC[C@H](NC(=O)CCc1nc2ccccc2c(=O)[nH]1)C(=O)O`, the zone of inhibition at 10 µg/disc in experiment [1] worked out at 23 mm; in experiment [2] it was 25 mm; in experiment [3], 23 mm; in experiment [4], 28 mm; in experiment [5], 28 mm.

Take `O=C(CCc1nc2ccccc2c(=O)[nH]1)N[C@@H](CCCCNC(=S)Nc1cccc(F)c1)C(=O)O`: the zone of inhibition at 10 µg/disc in experiment [1] was 38 mm; in experiment [2], 34 mm; in experiment [3], 36 mm; in experiment [4], 36 mm; in experiment [5] it was 36 mm.

On to `Cc1cc(F)ccc1NC(=S)NCCCC[C@H](NC(=O)CCCc1nc2ccccc2c(=O)[nH]1)C(=O)O`, for which the zone of inhibition at 10 µg/disc in experiment [1] worked out at 34 mm; in experiment [2], 34 mm; in experiment [3], 33 mm; in experiment [4] it was 33 mm; in experiment [5], 32 mm.

With `Cc1ccccc1NC(=S)NCCCC[C@H](NC(=O)CCCc1nc2ccccc2c(=O)[nH]1)C(=O)O`, the zone of inhibition at 10 µg/disc came out at 24 mm in experiment [1]; 25 mm in experiment [2]; 23 mm in experiment [3]; 25 mm in experiment [4]; 26 mm in experiment [5].

For `O=C(CCCc1nc2ccccc2c(=O)[nH]1)N[C@@H](CCCCNC(=S)Nc1cccc(F)c1)C(=O)O`, the zone of inhibition at 10 µg/disc in experiment [1] came to 32 mm; in experiment [2] it was 32 mm; in experiment [3], 34 mm; in experiment [4], 34 mm; in experiment [5], 33 mm.

As to `COC(=O)[C@H](CCCCNC(C)=O)NC(=O)CCc1nc2ccccc2c(=O)[nH]1`, the zone of inhibition at 10 µg/disc came out at 10 mm in experiment [1]; 12 mm in experiment [2]; 9 mm in experiment [3]; 12 mm in experiment [4]; 11 mm in experiment [5].

Consider `COC(=O)[C@H](CCCCNC(C)=O)NC(=O)CCCc1nc2ccccc2c(=O)[nH]1`, for which the zone of inhibition at 10 µg/disc is 9 mm in experiment [1]; 7 mm in experiment [2]; 8 mm in experiment [3]; 8 mm in experiment [4]; 6 mm in experiment [5].

With `CC(=O)NCCCC[C@H](NC(=O)CCc1nc2ccccc2c(=O)[nH]1)C(=O)O`, the zone of inhibition at 10 µg/disc came to 10 mm in experiment [1]; 13 mm in experiment [2]; 11 mm in experiment [3]; 14 mm in experiment [4]; 12 mm in experiment [5].

For the compound `CC(=O)NCCCC[C@H](NC(=O)CCCc1nc2ccccc2c(=O)[nH]1)C(=O)O`, the zone of inhibition at 10 µg/disc was 11 mm in experiment [1]; 10 mm in experiment [2]; 10 mm in experiment [3]; 12 mm in experiment [4]; 14 mm in experiment [5].

As for `COC(=O)[C@H](CCCCNS(C)(=O)=O)NC(=O)CCc1nc2ccccc2c(=O)[nH]1`, the zone of inhibition at 10 µg/disc is 6 mm in experiment [1]; 9 mm in experiment [2]; 8 mm in experiment [3]; 11 mm in experiment [4]; 8 mm in experiment [5].

Consider `COC(=O)[C@H](CCCCNS(C)(=O)=O)NC(=O)CCCc1nc2ccccc2c(=O)[nH]1`, for which the zone of inhibition at 10 µg/disc in experiment [1] amounted to 9 mm; in experiment [2], 11 mm; in experiment [3], 11 mm; in experiment [4], 11 mm; in experiment [5], 12 mm.

Consider `CS(=O)(=O)NCCCC[C@H](NC(=O)CCc1nc2ccccc2c(=O)[nH]1)C(=O)O`, for which the zone of inhibition at 10 µg/disc in experiment [1] was 9 mm; in experiment [2], 12 mm; in experiment [3], 9 mm; in experiment [4], 10 mm; in experiment [5] it was 10 mm.

In the case of `CS(=O)(=O)NCCCC[C@H](NC(=O)CCCc1nc2ccccc2c(=O)[nH]1)C(=O)O`, the zone of inhibition at 10 µg/disc in experiment [1] is 11 mm; in experiment [2], 12 mm; in experiment [3], 12 mm; in experiment [4], 10 mm; in experiment [5], 11 mm.
